# ChEMBL document CHEMBL1125746, “Novel heteroarotinoids: synthesis and biological activity” (1991)
# Tests used:
# [1] = test system: HL-60; experiment: Compound was evaluated for the retinoid-induced differentiation of the human myeloid leukemia cell line HL-60 using trans-retinoic acid as the standard.; type: functional; details: read-out: ED50 (the source's name)
# [2] = molecular target: T1, Ornithine decarboxylase (Mus musculus) (UniProt P00860); experiment: Compound was evaluated for the ability to inhibit the phorbol ester induced increase of mouse epidermal ornithine decarboxylase (ODC) activity by 50% when administered topically using ODC assay.; type: functional
# T1 sequence (whole entry): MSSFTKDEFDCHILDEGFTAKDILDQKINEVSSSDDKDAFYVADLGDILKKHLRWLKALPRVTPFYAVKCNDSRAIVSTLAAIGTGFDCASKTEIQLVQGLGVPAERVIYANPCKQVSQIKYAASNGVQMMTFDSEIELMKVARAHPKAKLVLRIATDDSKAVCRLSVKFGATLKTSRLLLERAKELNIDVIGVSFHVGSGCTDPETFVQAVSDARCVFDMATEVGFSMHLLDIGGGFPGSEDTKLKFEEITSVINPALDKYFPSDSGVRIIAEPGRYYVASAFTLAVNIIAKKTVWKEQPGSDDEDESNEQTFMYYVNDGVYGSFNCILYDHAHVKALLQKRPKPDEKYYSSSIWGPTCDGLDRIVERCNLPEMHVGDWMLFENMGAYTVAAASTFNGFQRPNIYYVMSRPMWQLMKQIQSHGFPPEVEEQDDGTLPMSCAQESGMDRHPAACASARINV
# In short: (§1)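 Retinoids applied topically to mouse skin at 0.1, 1.0, 5.0, 10 and 50 nmol, 1 h before 10 nmol TPA. Epidermal ODC activity measured 4.5 h after TPA as nmol CO2/30 min per mg protein. ID50 (dose giving 50% inhibition of TPA-induced ODC) read from dose-response curves; three experiments, results normalized.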
# [3] = molecular target: Ornithine decarboxylase (Mus musculus) (UniProt P00860); experiment: Compound was evaluated for the ability to inhibit the phorbol ester induced increase of mouse epidermal ornithine decarboxylase (ODC) activity by 50% when administered topically using ODC assay.
# [4] = molecular target: T1, Ornithine decarboxylase (Mus musculus); experiment: Compound was evaluated for the ability to inhibit the phorbol ester induced increase of mouse epidermal ornithine decarboxylase; type: functional; in short: as §1
# [5] = molecular target: T1, Ornithine decarboxylase (Mus musculus); experiment: Compound was evaluated for the percentage inhibition of test retinoid as compared to the control by ODCassay; type: functional; details: concentration not given here
# In short: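 Single topical retinoid dose of 34 nmol given 1 h before 10 nmol TPA on mouse skin. Epidermal ODC assayed 4.5 h after TPA as nmol CO2/30 min per mg protein. Three groups of two mice each. % inhibition = [(ODC with TPA) − (ODC with TPA + retinoid)]/(ODC with TPA) × 100.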
Compound,EC50 [1] [nM],ID50 [2] [nM],other results
CC1=C(/C=C/C(C)=C/C=C/C(C)=C\C(=O)O)C(C)(C)CCC1 [ISOTRETINOIN],100,–,–
CC1(C)CCSc2ccc(/C(=C/c3ccc(C(=O)O)cc3)C(F)(F)F)cc21,> 1000,35,–
COC(=O)c1ccc(/C=C(\C)c2ccc3c(c2)C(C)(C)CC(C)(C)S3)cc1,–,–,ID50 [3]: 0.3 nM
CC(/C=C/C=C(\C)c1ccc2c(c1)C(C)(C)CCS2)=C\C(=O)O,500,3.3,–
C/C(=C\C=C\[C@H]1C[C@@H]1C(=O)O)c1ccc2c(c1)C(C)(C)CCS2,> 1000,35,–
CCCCCCCCCCCCCC(=O)OCC1(C)[C@H]2[C@@H]3C=C(CO)C[C@]4(O)C(=O)C(C)=C[C@H]4[C@@]3(O)[C@H](C)[C@@H](O)[C@]21OC(C)=O.COC(=O)c1ccc(/C=C(\C)c2ccc3c(c2)C(C)(C)CS3)cc1 (some centres undefined),–,–,ID50 [4]: 1.2 nM; inhibition [5]: 94%
CC1(C)CCOc2ccc(/C(=C/c3ccc(C(=O)O)cc3)C(F)(F)F)cc21,> 1000,> 50,–
C/C(=C\c1ccc(C(=O)O)cc1)c1ccc2c(c1)C(C)(C)CC(C)(C)S2,> 1000,0.31,–
CC1(C)CC(C)(C)c2cc(/C(=C/c3ccc(C(=O)O)cc3)C(F)(F)F)ccc2S1,–,> 50,–
C/C(=C\c1ccc(C(=O)O)cc1)c1ccc2c(c1)C(C)(C)CS2.CCCCCCCCCCCCCC(=O)OCC1(C)[C@H]2[C@@H]3C=C(CO)C[C@]4(O)C(=O)C(C)=C[C@H]4[C@@]3(O)[C@H](C)[C@@H](O)[C@]21OC(C)=O (some centres undefined),–,–,ID50 [4]: 22 nM; inhibition [5]: 91%
COC(=O)c1ccc(/C=C(/c2ccc3c(c2)C(C)(C)CC(C)(C)S3)C(F)(F)F)cc1,–,> 50,–
CC(/C=C/C=C(\C)c1ccc2c(c1)C(C)(C)CC(C)(C)S2)=C\C(=O)O,> 1000,3.7,–
CC1=C(/C=C/C(C)=C/C=C/C(C)=C/C(=O)O)C(C)(C)CCC1 [TRETINOIN],50,0.12,–
COC(=O)c1ccc(/C=C(/c2ccc3c(c2)C(C)(C)CCS3)C(F)(F)F)cc1,–,> 50,–
COC(=O)c1ccc(/C=C(/c2ccc3c(c2)C(C)(C)CCO3)C(F)(F)F)cc1,–,> 50,–
